ChEMBL document CHEMBL4840316, “Structure-based screening for the discovery of 1,2,4-oxadiazoles as promising hits for the development of new anti-inflammatory agents interfering with eicosanoid biosynthesis pathways” (Eur J Med Chem, 2021)

Key:
[1] = biological target: T1, Prostaglandin E synthase (Homo sapiens) (UniProt O14684); assay: Inhibition of mPGES-1 obtained from IL-beta stimulated human A549 cells microsomes assessed as residual activity by measuring conversion of PGH2 to PGE2 at 10 uM by cell-free RP-HPLC method; settings: Microsome
T1 sequence (whole entry): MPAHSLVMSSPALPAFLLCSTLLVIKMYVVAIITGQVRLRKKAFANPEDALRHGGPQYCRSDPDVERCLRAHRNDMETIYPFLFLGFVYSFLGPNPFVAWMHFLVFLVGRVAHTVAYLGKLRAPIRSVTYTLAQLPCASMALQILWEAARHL
Method in brief: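 Microsomes from A549 cells stimulated with IL-1β (1 ng/ml) for 48 h. Diluted in 0.1 M potassium phosphate pH 7.4 with 2.5 mM glutathione. Pre-incubated 15 min on ice with compound (single 10 µM, or 0.03–10 µM for the curve) or 1% DMSO. 20 µM PGH2 added for 1 min; stopped with FeCl3/citric acid containing 11β-PGE2 standard. PGE2 measured by SPE and RP-HPLC. n = 3.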

[2] = biological target: T2, Polyunsaturated fatty acid 5-lipoxygenase (Homo sapiens) (UniProt P09917); assay: Inhibition of 5-LO in A23187-stimulated human intact neutrophils assessed as reduction in LTB4/5-HETE formation by measuring residual activity at 10 uM measured after 20 mins by RP-HPLC method; assay type: tissue-based; settings: Neutrophil
T2 sequence (whole entry): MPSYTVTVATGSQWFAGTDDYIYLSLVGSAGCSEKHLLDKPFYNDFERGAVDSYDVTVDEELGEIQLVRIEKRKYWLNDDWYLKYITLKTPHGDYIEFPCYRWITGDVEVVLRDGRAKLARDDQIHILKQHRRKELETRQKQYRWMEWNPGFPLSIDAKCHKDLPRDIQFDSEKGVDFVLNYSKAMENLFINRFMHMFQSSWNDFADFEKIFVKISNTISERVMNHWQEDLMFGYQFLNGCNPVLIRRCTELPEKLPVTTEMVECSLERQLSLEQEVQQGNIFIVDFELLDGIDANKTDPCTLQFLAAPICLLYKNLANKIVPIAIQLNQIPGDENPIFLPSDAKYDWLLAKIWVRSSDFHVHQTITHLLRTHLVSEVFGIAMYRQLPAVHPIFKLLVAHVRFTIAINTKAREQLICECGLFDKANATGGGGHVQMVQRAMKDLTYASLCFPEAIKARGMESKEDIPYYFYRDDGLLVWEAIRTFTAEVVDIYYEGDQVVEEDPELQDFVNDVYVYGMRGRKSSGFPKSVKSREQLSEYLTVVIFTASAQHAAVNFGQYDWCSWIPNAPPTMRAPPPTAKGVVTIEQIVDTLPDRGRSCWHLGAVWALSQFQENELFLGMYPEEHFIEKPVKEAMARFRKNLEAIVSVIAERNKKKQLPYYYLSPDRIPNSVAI
Method in brief: (§1)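 Human neutrophils at 5 × 10^6/mL in PBS with 0.1% glucose and 1 mM CaCl2. Pre-incubated with compound or 0.1% DMSO for 10 min at 37 °C. Stimulated with 2.5 µM A23187, with or without 20 µM AA, for 10 min at 37 °C. Stopped with cold methanol; PGB1 internal standard. LTB4, its trans isomers and 5-HETE quantified by SPE and RP-HPLC; % of control.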

[3] = biological target: T2, Polyunsaturated fatty acid 5-lipoxygenase (Homo sapiens); assay: Inhibition of 5-LO in A23187/AA-stimulated human intact neutrophils assessed as reduction in LTB4/5-HETE formation by measuring residual activity at 10 uM measured after 20 mins by RP-HPLC method; assay type: tissue-based; settings: Neutrophil; method in brief: as §1
[4] = biological target: T2, Polyunsaturated fatty acid 5-lipoxygenase (Homo sapiens); assay: Inhibition of 5-LO (unknown origin) expressed in Escherichia coli BL21 assessed as residual activity at 10 uM by RP-HPLC method relative to control
Method in brief: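 Human recombinant 5-LO expressed in E. coli BL21 and purified on ATP-agarose. 0.5 µg enzyme in 1 mL PBS + 1 mM EDTA pre-incubated with compound or 0.1% DMSO for 10 min on ice. Reaction started with 20 µM AA and 2 mM CaCl2, run 10 min at 37 °C, stopped with ice-cold methanol. Products analysed; activity as % of control.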

[5] = biological target: T3, Bifunctional epoxide hydrolase 2 (Homo sapiens) (UniProt P34913); assay: Inhibition of recombinant human sEH expressed in sf9 insect cells assessed as residual activity at 10 uM using PHOME as substrate preincubated for 15 mins followed by substrate addition and measured after 60 mins relative to control; settings: time 75.0 min
T3 sequence (whole entry): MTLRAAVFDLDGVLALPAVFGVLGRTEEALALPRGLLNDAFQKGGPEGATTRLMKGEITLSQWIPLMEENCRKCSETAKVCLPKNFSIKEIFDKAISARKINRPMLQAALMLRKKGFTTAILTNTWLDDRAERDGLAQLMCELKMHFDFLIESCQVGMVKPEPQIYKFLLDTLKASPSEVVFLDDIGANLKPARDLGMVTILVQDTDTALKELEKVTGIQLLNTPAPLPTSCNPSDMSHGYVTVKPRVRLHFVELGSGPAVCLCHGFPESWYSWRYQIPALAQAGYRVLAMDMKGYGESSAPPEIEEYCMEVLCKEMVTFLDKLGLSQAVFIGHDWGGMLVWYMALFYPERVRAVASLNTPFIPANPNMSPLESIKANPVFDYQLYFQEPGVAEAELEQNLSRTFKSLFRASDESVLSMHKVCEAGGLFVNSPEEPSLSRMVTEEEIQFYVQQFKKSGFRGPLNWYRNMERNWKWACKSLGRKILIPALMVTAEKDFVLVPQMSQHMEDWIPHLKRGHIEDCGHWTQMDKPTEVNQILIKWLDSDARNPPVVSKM
Method in brief: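 Human recombinant sEH from baculovirus-infected Sf9 cells, affinity-purified. Diluted in 25 mM Tris pH 7 with 0.1 mg/mL BSA. Pre-incubated 15 min at room temperature with 10 µM compound or 0.1% DMSO. 50 µM PHOME added, run 60 min at room temperature, stopped with ZnSO4. Fluorescence read at ex 330 / em 465 nm.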

Monocyte = assay: Cytotoxicity against human monocyte cells assessed as cell viability at 10 uM measured after 24 hrs by MTT assay; assay type: cell-based
Method in brief: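 Human monocytes isolated from PBMC by adherence, 0.2 × 10^6 per well in buffer. Exposed to 10 µM compound or 0.5% DMSO for 24 h (37 °C, 5% CO2). MTT for 2 h, then SDS lysis (10%, pH 4.5) for 17 h. Absorbance read at 570 nm; viability as % of vehicle, n = 3.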

A549 = assay: Cytotoxicity against human A549 cells assessed as cell viability at 10 uM measured after 48 hrs by MTT assay; assay type: cell-based; settings: a549, 48 h
Method in brief: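 A549 cells in DMEM + 10% FBS, 2 × 10^4 per well, seeded in triplicate. Exposed to 10 µM compound or 0.1% DMSO for 48 h at 37 °C, 5% CO2. MTT added for 1 h, formazan dissolved in DMSO, absorbance read at 570 nm. Viability given as % of vehicle, n = 3.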

[6] = biological target: Prostaglandin G/H synthase 1 (Ovis aries) (UniProt P05979); assay: Inhibition of ovine COX-1 assessed as residual activity at 10 uM using arachidonic acid as substrate preincubated for 5 mins by RP-HPLC method relative to control; settings: time 10.0 min
Chain of Prostaglandin G/H synthase 1 (Ovis aries) (P05979 whole entry, looked up): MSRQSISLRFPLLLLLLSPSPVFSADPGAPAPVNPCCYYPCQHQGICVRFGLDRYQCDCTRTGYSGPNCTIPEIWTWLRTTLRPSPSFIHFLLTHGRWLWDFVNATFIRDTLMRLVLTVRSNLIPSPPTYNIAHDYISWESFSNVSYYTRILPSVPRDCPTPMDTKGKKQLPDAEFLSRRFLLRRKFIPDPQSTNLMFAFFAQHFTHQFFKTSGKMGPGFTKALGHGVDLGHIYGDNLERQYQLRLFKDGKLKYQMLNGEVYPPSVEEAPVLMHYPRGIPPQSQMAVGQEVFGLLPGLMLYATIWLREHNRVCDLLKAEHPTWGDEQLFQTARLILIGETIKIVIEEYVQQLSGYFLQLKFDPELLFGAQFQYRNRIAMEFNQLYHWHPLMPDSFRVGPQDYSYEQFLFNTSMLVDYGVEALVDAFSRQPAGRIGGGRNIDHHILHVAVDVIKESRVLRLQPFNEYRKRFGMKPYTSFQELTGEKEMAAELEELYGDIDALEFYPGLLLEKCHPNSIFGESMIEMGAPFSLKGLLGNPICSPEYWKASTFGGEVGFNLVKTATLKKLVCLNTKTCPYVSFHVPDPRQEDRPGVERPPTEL

Row | Activity [1] | Activity [2] | Activity [3] | Activity [4] | Activity [5] | Activity [6] | SMILES | Activity (Monocyte) | Activity (A549)
1 | 76.4% | 19.9% | 14.9% | 105% | > 50% | 47.7% | Oc1cccc(CCc2nc(-c3ccc(-c4ccsc4)cc3)no2)c1 | Non-Toxic | Non-Toxic
2 | 25.4% | 1.7% | 18.5% | 10.3% | > 50% | 34.7% | Oc1c(F)c(F)cc(-c2nc(-c3ccc(-c4ccsc4)cc3)no2)c1F | Non-Toxic | Non-Toxic
